Results reported in ChEMBL document CHEMBL1139509, “Design, synthesis, and antipicornavirus activity of 1-[5-(4-arylphenoxy)alkyl]-3-pyridin-4-ylimidazolidin-2-one derivatives” (J Med Chem, 2005).
Blank lines part the entries; values can stand above or below the compound they belong to.

Experiments:
Enterovirus [1] = experiment: In vitro inhibitory concentration against human enterovirus EV71-2231 strain; assay type: functional, organism-based, Enterovirus A71
Summary of the method: (§1)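 CPE-inhibition (neutralization) assay on RD cells seeded at 3 × 10⁵ cells/mL in DMEM/10% FBS and grown 24-30 h to about 90% confluency. Virus (100 TCID50) was mixed with graded compound concentrations and adsorbed 1 h at 37 °C. Cells were overlaid with DMEM, 5% FBS and 2% DMSO, incubated 64 h at 37 °C, then glutaraldehyde-fixed and crystal violet-stained, with A570 read-out. IC50 is 50% CPE reduction versus virus control. Triplicate, at least twice.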

Enterovirus [2] = experiment: In vitro inhibitory concentration against human enterovirus EV71-4643 strain; assay type: functional, organism-based, Enterovirus A71; summary of the method: as §1
[3] = Cytotoxicity against human rhabdomyosarcoma cells; assay type: cell-based
Summary of the method: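 RD (rhabdomyosarcoma) cells were exposed to test compounds at various concentrations for 96 h at 37 °C. Viable cells were counted by trypan blue staining. CC50 is the concentration that reduces viability to 50% of the untreated control culture. Triplicate, run at least twice.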

[4] = In vitro inhibitory concentration against Echovirus 6; assay type: functional, Viruses
Enterovirus [5] = experiment: In vitro inhibitory concentration against human enterovirus EV71; assay type: functional, organism-based, Viruses; summary of the method: as §1
[6] = In vitro inhibitory concentration against Coxsackievirus B4; assay type: functional, Viruses; summary of the method: as §1
Coxsackievirus [7] = experiment: Inhibitory concentration against Coxsackievirus A10; assay type: functional, organism-based, Viruses; summary of the method: as §1
Enterovirus [8] = experiment: Inhibitory concentration against human enterovirus EV68; assay type: functional, organism-based, Viruses
[9] = Inhibitory concentration against Echovirus 9; assay type: functional, Viruses; summary of the method: as §1
[10] = Inhibitory concentration against Echovirus 29; assay type: functional, Viruses; summary of the method: as §1
Coxsackievirus [11] = experiment: Inhibitory concentration against Coxsackievirus A9; assay type: functional, organism-based, Viruses; summary of the method: as §1
Coxsackievirus [12] = experiment: Inhibitory concentration against Coxsackievirus B1; assay type: functional, organism-based, Viruses; summary of the method: as §1
Coxsackievirus [13] = experiment: Inhibitory concentration against Coxsackievirus B2; assay type: functional, organism-based, Viruses; summary of the method: as §1
Coxsackievirus [14] = experiment: Inhibitory concentration against Coxsackievirus B3; assay type: functional, organism-based, Viruses; summary of the method: as §1
Coxsackievirus [15] = experiment: Inhibitory concentration against Coxsackievirus B4; assay type: functional, organism-based, Viruses; summary of the method: as §1
Coxsackievirus [16] = experiment: Inhibitory concentration against Coxsackievirus B5; assay type: functional, organism-based, Viruses; summary of the method: as §1
Coxsackievirus [17] = experiment: Inhibitory concentration against Coxsackievirus B6; assay type: functional, organism-based, Viruses; summary of the method: as §1
Coxsackievirus [18] = experiment: Inhibitory concentration against Coxsackievirus A16; assay type: functional, organism-based, Viruses; summary of the method: as §1
Coxsackievirus [19] = experiment: Inhibitory concentration against Coxsackievirus A24; assay type: functional, organism-based, Viruses; summary of the method: as §1
rhinovirus A2 = experiment: Inhibitory concentration against Human rhinovirus 2; assay type: functional, organism-based, human rhinovirus type 2; conditions: Rhinovirus A; summary of the method: as §1
[20] = Inhibitory concentration against Human rhinovirus 14; assay type: functional, human rhinovirus type 14; summary of the method: as §1
Enterovirus [21] = experiment: Inhibitory concentration against human enterovirus EV71 (1743) genotype B; assay type: functional, organism-based, Viruses; summary of the method: as §1
Enterovirus [22] = experiment: Inhibitory concentration against human enterovirus EV71 (2086) genotype C; assay type: functional, organism-based, Viruses; summary of the method: as §1
Enterovirus [23] = experiment: Inhibitory concentration against human enterovirus EV71 (2231) genotype C; assay type: functional, organism-based, Viruses; summary of the method: as §1
Enterovirus [24] = experiment: Inhibitory concentration against human enterovirus EV71 (4643) genotype C; assay type: functional, organism-based, Viruses; summary of the method: as §1
Enterovirus [25] = experiment: Inhibitory concentration against human enterovirus EV71 (BrCr) genotype A; assay type: functional, organism-based, Viruses; summary of the method: as §1
Enterovirus [26] = experiment: Ratio of CC50 to that of IC50 against human enterovirus EV71-2231 strain; assay type: functional, Enterovirus A71
Enterovirus [27] = experiment: Ratio of CC50 to that of IC50 against human enterovirus EV71-4643 strain; assay type: functional, Enterovirus A71
Human rhinovirus sp. = experiment: In vitro inhibitory concentration against Rhinovirus 1B; assay type: functional, organism-based, Viruses

Structure (SMILES): O=C1N(CCC2(CCOc3ccc(-c4ccc(Cl)cc4)cc3)CCCCC2)CCN1c1ccncc1
IC50 (Enterovirus [1]): > 25000 nM
IC50 (Enterovirus [2]): > 25000 nM
CC50 [3]: > 25000 nM

Structure (SMILES): CC(CCCN1CCN(c2ccncc2)C1=O)COc1ccc(-c2ccc(Cl)cc2)cc1 (configuration not stated)
IC50 (Enterovirus [1]): 57 nM
IC50 (Enterovirus [2]): 15 nM
CC50 [3]: > 25000 nM

Structure (SMILES): N#Cc1ccc2c(c1)CCC(c1ccc(Cl)cc1)O2 (configuration not stated)
IC50 [4]: 480 nM
IC50 (Enterovirus [5]): 450 nM
IC50 [6]: 320 nM

Structure (SMILES): O=C1N(Cc2cccc(COc3ccc(-c4ccc(Cl)cc4)cc3)n2)CCN1c1ccncc1
IC50 (Enterovirus [1]): > 25000 nM
IC50 (Enterovirus [2]): > 25000 nM
CC50 [3]: > 25000 nM

Structure (SMILES): O=C1N(CCC(CCOc2ccc(-c3ccc(Cl)cc3)cc2)c2ccccc2)CCN1c1ccncc1 (configuration not stated)
IC50 (Enterovirus [1]): > 25000 nM
IC50 (Enterovirus [2]): > 25000 nM
CC50 [3]: > 25000 nM

Structure (SMILES): CC(C)(CCCOc1ccc(-c2ccc(Cl)cc2)cc1)CN1CCN(c2ccncc2)C1=O
IC50 (Enterovirus [1]): 720 nM
IC50 (Enterovirus [2]): 94 nM
CC50 [3]: 20000 nM

Structure (SMILES): CCc1nc(-c2ccc(OCCC(C)CCN3CCN(c4ccncc4)C3=O)cc2)no1 (configuration not stated)
IC50 (Coxsackievirus [7]): 560 nM
IC50 (Enterovirus [8]): 5460 nM
IC50 [9]: 500 nM
IC50 [10]: 2630 nM
IC50 (Coxsackievirus [11]): > 25000 nM
IC50 (Coxsackievirus [12]): 46 nM
IC50 (Coxsackievirus [13]): 4790 nM
IC50 (Coxsackievirus [14]): > 25000 nM
IC50 (Coxsackievirus [15]): 1270 nM
IC50 (Coxsackievirus [16]): 4500 nM
IC50 (Coxsackievirus [17]): > 25000 nM
IC50 (Coxsackievirus [18]): 87 nM
IC50 (Coxsackievirus [19]): 150 nM
IC50 (rhinovirus A2): 1580 nM
IC50 [20]: 830 nM
IC50 (Enterovirus [1]): 15 nM
IC50 (Enterovirus [2]): 0.5 nM
IC50 (Enterovirus [21]): 15 nM
IC50 (Enterovirus [22]): 4 nM
IC50 (Enterovirus [23]): 15 nM
IC50 (Enterovirus [24]): 0.5 nM
IC50 (Enterovirus [25]): 10 nM
Selectivity index (Enterovirus [26]): >1666
Selectivity index (Enterovirus [27]): >50000
CC50 [3]: > 25000 nM

Structure (SMILES): O=C1N(Cc2cccc(COc3ccc(-c4ccc(Cl)cc4)cc3)c2)CCN1c1ccncc1
IC50 (Enterovirus [1]): 1170 nM
IC50 (Enterovirus [2]): 160 nM
CC50 [3]: > 6250 nM

Structure (SMILES): c1ccc(C2COc3ccc(C4=NCCO4)cc3C2)cc1 (configuration not stated)
IC50 (Enterovirus [5]): 4560 nM
IC50 (Human rhinovirus sp.): 1010 nM

Structure (SMILES): O=C1N(CCC(CCOc2ccc(-c3ccc(Cl)cc3)cc2)C(F)(F)F)CCN1c1ccncc1 (configuration not stated)
IC50 (Enterovirus [1]): 2540 nM
IC50 (Enterovirus [2]): 740 nM
CC50 [3]: > 12500 nM

More lines, main results first:

IC50 (Enterovirus [1]): > 5000 nM
IC50 (Enterovirus [2]): > 5000 nM
Structure (SMILES): O=C1N(CCN(CCOc2ccc(-c3ccc(Cl)cc3)cc2)Cc2ccccc2)CCN1c1ccncc1
CC50 [3]: > 5000 nM

IC50 (Enterovirus [1]): > 25000 nM
IC50 (Enterovirus [2]): > 25000 nM
Structure (SMILES): O=C1N(CCN(CCOc2ccc(-c3ccc(Cl)cc3)cc2)Cc2ccc(Cl)cc2)CCN1c1ccncc1
CC50 [3]: > 25000 nM

IC50 (Enterovirus [1]): > 12500 nM
IC50 (Enterovirus [2]): > 12500 nM
Structure (SMILES): Cc1ccc(CN(CCOc2ccc(-c3ccc(Cl)cc3)cc2)CCN2CCN(c3ccncc3)C2=O)cc1
CC50 [3]: > 12500 nM

IC50 (Enterovirus [1]): 600 nM
IC50 (Enterovirus [2]): 170 nM
Structure (SMILES): CCC(CCOc1ccc(-c2ccc(Cl)cc2)cc1)CCN1CCN(c2ccncc2)C1=O (configuration not stated)
CC50 [3]: > 25000 nM

IC50 (Enterovirus [1]): > 1250 nM
IC50 (Enterovirus [2]): > 1250 nM
Structure (SMILES): O=C1N(Cc2ccc(COc3ccc(-c4ccc(Cl)cc4)cc3)cc2)CCN1c1ccncc1
CC50 [3]: > 1250 nM

IC50 (Enterovirus [1]): 1180 nM
IC50 (Enterovirus [2]): 400 nM
Structure (SMILES): CN(CCOc1ccc(-c2ccc(Cl)cc2)cc1)CCN1CCN(c2ccncc2)C1=O
CC50 [3]: 25000 nM

IC50 (Enterovirus [1]): 7300 nM
IC50 (Enterovirus [2]): 830 nM
Structure (SMILES): O=C1N(CCOCCOc2ccc(-c3ccc(Cl)cc3)cc2)CCN1c1ccncc1
CC50 [3]: 25000 nM
